# Source: ChEMBL document CHEMBL4699542, “Design and synthesis of novel methoxypyridine-derived gamma-secretase modulators” (Bioorg Med Chem, 2020)
# pIC50: −log10 of the molar value.
# Columns and labels:
# [1] = Metabolic stability in rat liver microsomes assessed as parent compound remaining at 1 uM incubated for 30 mins; format: ADME, Microsome; details: 0.5 h
# Outline: (§1)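 Test compound at 1 μM incubated 30 min with human, rat or mouse liver microsomes (1 mg/mL); parent remaining expressed as %.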
# Gamma-secretase = assay: Modulation of gamma secretase in human SH-SY5Y cells overexpressing wild type APP751 assessed as inhibition of amyloid beta (35 to 42 residues) formation incubated for overnight by ELISA; format: cell-based
# Outline: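 SHSY5Y-APP751 cells plated at 75K/well and incubated overnight at 37 °C, then treated 24 h over 10 concentrations ([…]–10 μM, 1:3.16 steps, in duplicate). Medium Aβ42 measured by sandwich ELISA (Aβ35–42 capture, AP-conjugated Aβ1–12 detection, CDP-Star luminescence) against an Aβ42 standard curve.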
# [2] = Metabolic stability in mouse liver microsomes assessed as parent compound remaining at 1 uM incubated for 30 mins; format: ADME, Microsome; details: 0.5 h; outline: as §1
# [3] = Metabolic stability in human liver microsomes assessed as parent compound remaining at 1 uM incubated for 30 mins; format: ADME, Microsome; details: for Stabilty: microsomes, 0.5 h, 1 µM; outline: as §1
# [4] = Kinetic aqueous solubility of the compound in pH 7.4 PBS buffer by UV/Visible absorbance analysis; format: physicochemical; details: read-out: Kinetic_solubility
# Outline: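 Kinetic solubility determined in PBS at pH 7.4 by UV/Vis absorbance, reported in μM.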
# Cytochrome P450 2C9 = Cytochrome P450 2C9 (Homo sapiens, UniProt P11712); assay: Inhibition of recombinant CYP2C9 (unknown origin) by fluorescence-based assay; format: ADME
# Outline: (§2)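 Recombinant CYP isoforms (five tested) screened for inhibition in fluorescence-based assays; IC50 in μM.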
# Cytochrome P450 2D6 = Cytochrome P450 2D6 (Homo sapiens, UniProt P10635); assay: Inhibition of recombinant CYP2D6 (unknown origin) by fluorescence-based assay; format: ADME; outline: as §2
# Cytochrome P450 2C19 = Cytochrome P450 2C19 (Homo sapiens, UniProt P33261); assay: Inhibition of recombinant CYP2C19 (unknown origin) by fluorescence-based assay; format: ADME; outline: as §2
# Cytochrome P450 3A4 = Cytochrome P450 3A4 (Homo sapiens, UniProt P08684); assay: Inhibition of recombinant CYP3A4 (unknown origin) by fluorescence-based assay; format: ADME
# Cytochrome P450 1A2 = target: T1, Cytochrome P450 1A2 (Homo sapiens, UniProt P05177); assay: Inhibition of recombinant CYP1A2 (unknown origin) by fluorescence-based assay; format: ADME; outline: as §2
# T1 sequence (P05177 whole entry): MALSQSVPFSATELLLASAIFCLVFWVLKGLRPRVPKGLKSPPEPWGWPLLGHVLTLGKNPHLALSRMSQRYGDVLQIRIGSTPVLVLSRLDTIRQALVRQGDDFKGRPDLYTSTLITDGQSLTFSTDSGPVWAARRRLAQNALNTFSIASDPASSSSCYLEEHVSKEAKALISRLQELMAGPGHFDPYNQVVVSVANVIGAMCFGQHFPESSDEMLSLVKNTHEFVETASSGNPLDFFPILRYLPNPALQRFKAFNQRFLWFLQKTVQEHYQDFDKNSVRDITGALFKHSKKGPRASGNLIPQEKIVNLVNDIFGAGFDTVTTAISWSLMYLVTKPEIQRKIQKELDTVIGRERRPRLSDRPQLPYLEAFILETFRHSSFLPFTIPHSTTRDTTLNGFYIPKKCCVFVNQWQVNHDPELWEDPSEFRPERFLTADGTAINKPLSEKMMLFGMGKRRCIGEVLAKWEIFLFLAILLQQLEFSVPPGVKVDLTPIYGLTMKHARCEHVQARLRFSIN
# Sequence of Cytochrome P450 2D6 (P10635 whole entry): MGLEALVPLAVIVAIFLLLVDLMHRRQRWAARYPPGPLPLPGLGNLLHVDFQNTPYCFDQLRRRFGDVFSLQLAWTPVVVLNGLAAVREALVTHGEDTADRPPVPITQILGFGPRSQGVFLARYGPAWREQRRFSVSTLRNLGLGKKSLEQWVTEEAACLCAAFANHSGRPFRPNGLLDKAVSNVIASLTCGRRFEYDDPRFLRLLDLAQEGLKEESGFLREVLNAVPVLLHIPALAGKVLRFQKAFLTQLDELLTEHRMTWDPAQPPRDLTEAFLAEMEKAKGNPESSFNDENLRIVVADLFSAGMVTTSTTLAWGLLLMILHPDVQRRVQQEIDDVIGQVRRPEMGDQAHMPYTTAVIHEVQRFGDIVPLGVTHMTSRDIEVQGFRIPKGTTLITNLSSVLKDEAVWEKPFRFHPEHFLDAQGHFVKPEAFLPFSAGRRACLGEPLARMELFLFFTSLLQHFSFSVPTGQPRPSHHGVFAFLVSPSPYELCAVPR
# Sequence of Cytochrome P450 3A4 (P08684 whole entry): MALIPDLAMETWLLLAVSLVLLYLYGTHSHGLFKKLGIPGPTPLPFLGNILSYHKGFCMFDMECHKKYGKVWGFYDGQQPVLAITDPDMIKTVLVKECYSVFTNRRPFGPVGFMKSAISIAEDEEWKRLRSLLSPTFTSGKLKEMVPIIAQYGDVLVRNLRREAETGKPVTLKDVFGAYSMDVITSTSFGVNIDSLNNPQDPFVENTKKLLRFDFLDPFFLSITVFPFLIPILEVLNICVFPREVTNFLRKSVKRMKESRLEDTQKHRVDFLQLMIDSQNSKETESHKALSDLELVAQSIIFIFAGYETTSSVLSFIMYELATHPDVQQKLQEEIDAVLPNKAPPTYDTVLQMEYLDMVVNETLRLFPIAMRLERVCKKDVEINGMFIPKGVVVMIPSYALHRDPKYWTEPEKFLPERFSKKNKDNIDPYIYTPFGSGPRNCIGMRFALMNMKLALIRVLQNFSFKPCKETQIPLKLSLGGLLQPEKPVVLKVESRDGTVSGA
# Sequence of Cytochrome P450 2C9 (P11712 whole entry, canonical isoform): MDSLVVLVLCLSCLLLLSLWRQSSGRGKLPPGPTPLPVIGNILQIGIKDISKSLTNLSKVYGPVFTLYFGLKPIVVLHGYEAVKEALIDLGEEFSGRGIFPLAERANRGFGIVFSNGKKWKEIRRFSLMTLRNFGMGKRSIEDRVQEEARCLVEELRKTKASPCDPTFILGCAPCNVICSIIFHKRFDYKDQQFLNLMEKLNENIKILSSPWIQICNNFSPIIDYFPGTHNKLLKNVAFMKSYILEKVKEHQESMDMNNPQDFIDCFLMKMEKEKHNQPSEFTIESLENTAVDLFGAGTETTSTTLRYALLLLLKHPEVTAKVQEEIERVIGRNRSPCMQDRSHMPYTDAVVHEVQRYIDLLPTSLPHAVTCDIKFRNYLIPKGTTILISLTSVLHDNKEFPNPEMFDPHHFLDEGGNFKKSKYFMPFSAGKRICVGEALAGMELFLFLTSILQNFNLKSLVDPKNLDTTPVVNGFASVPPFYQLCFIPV
# Sequence of Cytochrome P450 2C19 (P33261 whole entry): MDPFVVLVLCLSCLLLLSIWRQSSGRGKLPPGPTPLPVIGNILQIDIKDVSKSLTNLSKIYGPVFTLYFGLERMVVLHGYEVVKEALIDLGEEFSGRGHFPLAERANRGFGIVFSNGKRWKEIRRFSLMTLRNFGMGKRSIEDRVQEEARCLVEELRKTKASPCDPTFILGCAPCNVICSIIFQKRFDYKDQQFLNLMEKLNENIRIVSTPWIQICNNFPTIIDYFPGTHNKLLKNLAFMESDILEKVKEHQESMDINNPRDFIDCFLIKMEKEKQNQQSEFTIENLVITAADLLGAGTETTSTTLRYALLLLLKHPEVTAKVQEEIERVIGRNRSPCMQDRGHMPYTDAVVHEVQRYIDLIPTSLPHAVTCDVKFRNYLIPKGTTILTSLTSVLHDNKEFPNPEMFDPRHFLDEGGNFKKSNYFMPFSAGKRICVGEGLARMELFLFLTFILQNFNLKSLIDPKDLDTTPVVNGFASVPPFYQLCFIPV
structure (smiles),measurement,setting,value
COCCn1nc2c(c1Nc1nc(-c3ccc(-n4cnc(C)c4)c(OC)n3)cs1)CCCC2,Stabilty,[1],45%
same,pIC50,Gamma-secretase,6.84
same,Stabilty,[2],29%
same,Stabilty,[3],1.8%
same,solubility kinetic,[4],20 µM
COc1nc(-c2csc(Nc3c4c(nn3C)CCCC4)n2)ccc1-n1cnc(C)c1,Stabilty,[1],60%
same,pIC50,Gamma-secretase,6.98
same,Stabilty,[2],34%
same,Stabilty,[3],36%
same,solubility kinetic,[4],15 µM
COc1nc(-c2csc(Nc3c4c(nn3C3CCC3)CCC4)n2)ccc1-n1cnc(C)c1,Stabilty,[1],37%
same,pIC50,Gamma-secretase,7.68
same,Stabilty,[2],26%
same,Stabilty,[3],3%
same,solubility kinetic,[4],2.7 µM
COc1nc(-c2csc(Nc3c4c(nn3C(C)(C)C)CCC4)n2)ccc1-n1cnc(C)c1,Stabilty,[1],55%
same,pIC50,Gamma-secretase,7.21
same,Stabilty,[2],20%
same,Stabilty,[3],21%
same,solubility kinetic,[4],3.9 µM
COc1cc(-c2csc(Nc3c4c(nn3C)CCCC4)n2)ccc1-n1cnc(C)c1,pIC50,Gamma-secretase,6.83
CCn1nc(C(C)(C)C)cc1Nc1nc(-c2ccc(-n3cnc(C)c3)nc2)cs1,Stabilty,[1],60%
same,pIC50,Gamma-secretase,6.53
same,Stabilty,[2],87%
same,Stabilty,[3],43%
same,solubility kinetic,[4],< 1.6 µM
COc1nc(-c2csc(Nc3cc(C(C)(C)C)nn3C(C)(C)C)n2)ccc1-n1cnc(C)c1,pIC50,Gamma-secretase,7.40
same,solubility kinetic,[4],< 1.6 µM
COc1nc(-c2csc(Nc3c4c(nn3C3CCOCC3)CCCC4)n2)ccc1-n1cnc(C)c1,pIC50,Gamma-secretase,6.99
same,solubility kinetic,[4],4.7 µM
COc1nc(-c2csc(Nc3cc(C(F)(F)F)nn3CC(F)(F)F)n2)ccc1-n1cnc(C)c1,pIC50,Gamma-secretase,6.70
same,solubility kinetic,[4],2 µM
Cc1cn(-c2ccc(-c3csc(Nc4c5c(nn4C)CCCC5)n3)cc2)cn1,Stabilty,[1],56%
same,pIC50,Gamma-secretase,6.34
same,Stabilty,[2],84%
same,"remaining at 0.5 h, 1 µM",[3]; liver microsomes,55%
COc1nc(-c2csc(Nc3c4c(nn3C(C)C)CCC4)n2)ccc1-n1cnc(C)c1,Stabilty,[1],56%
same,pIC50,Gamma-secretase,7.05
same,Stabilty,[2],34%
same,Stabilty,[3],23%
same,solubility kinetic,[4],5.7 µM
CCn1nc2c(c1Nc1nc(-c3ccc(-n4cnc(C)c4)nc3)cs1)CCCC2,pIC50,Gamma-secretase,< 6.00
CCn1nc(C(C)(C)C)cc1Nc1nc(-c2ccc(-n3cnc(C)c3)cc2)cs1,pIC50,Gamma-secretase,6.47
COc1nc(-c2csc(Nc3cc(C(F)(F)F)nn3C(C)(C)C)n2)ccc1-n1cnc(C)c1,pIC50,Gamma-secretase,6.90
same,solubility kinetic,[4],< 1.6 µM
COc1nc(-c2csc(Nc3cc(C(C)(C)C)nn3CCF)n2)ccc1-n1cnc(C)c1,Stabilty,[1],86%
same,pIC50,Cytochrome P450 2C9,5.39
same,pIC50,Cytochrome P450 2D6,< 4.00
same,pIC50,Gamma-secretase,7.14
same,pIC50,Cytochrome P450 2C19,5.48
same,pIC50,Cytochrome P450 3A4,7.40
same,pIC50,Cytochrome P450 1A2,4.19
same,Stabilty,[2],67%
same,Stabilty,[3],49%
same,solubility kinetic,[4],3.3 µM
CCn1nc2c(c1Nc1nc(-c3ccc(-n4cnc(C)c4)c(OC)n3)cs1)CCCCC2,Stabilty,[1],41%
same,pIC50,Cytochrome P450 2C9,4.43
same,pIC50,Cytochrome P450 2D6,< 4.00
same,pIC50,Gamma-secretase,7.49
same,pIC50,Cytochrome P450 2C19,4.07
same,pIC50,Cytochrome P450 3A4,4.96
same,pIC50,Cytochrome P450 1A2,< 4.00
same,Stabilty,[2],15%
same,Stabilty,[3],0.1%
same,solubility kinetic,[4],4.3 µM
CCn1nc2c(c1Nc1nc(-c3ccc(-n4cnc(C)c4)c(OC)n3)cs1)CCC2(C)C,Stabilty,[1],61%
same,pIC50,Cytochrome P450 2C9,4.32
same,pIC50,Cytochrome P450 2D6,< 4.00
same,pIC50,Gamma-secretase,6.96
same,pIC50,Cytochrome P450 2C19,4.82
same,pIC50,Cytochrome P450 3A4,6.12
same,pIC50,Cytochrome P450 1A2,< 4.00
same,Stabilty,[2],49%
same,Stabilty,[3],31%
same,solubility kinetic,[4],8.8 µM
COc1nc(-c2csc(Nc3cc(C(C)(C)C)nn3CC(F)(F)F)n2)ccc1-n1cnc(C)c1,Stabilty,[1],90%
same,pIC50,Cytochrome P450 2C9,4.70
same,pIC50,Cytochrome P450 2D6,< 4.00
same,pIC50,Gamma-secretase,7.14
same,pIC50,Cytochrome P450 2C19,5.05
same,pIC50,Cytochrome P450 3A4,6.00
same,pIC50,Cytochrome P450 1A2,4.74
same,Stabilty,[2],93%
same,Stabilty,[3],47%
same,solubility kinetic,[4],1.7 µM
CCn1nc2c(c1Nc1nc(-c3ccc(-n4cnc(C)c4)c(O)n3)cs1)CCCC2,pIC50,Gamma-secretase,6.33
COc1nc(-c2csc(Nc3c4c(nn3CC(F)(F)F)CCCC4)n2)ccc1-n1cnc(C)c1,Stabilty,[1],41%
same,pIC50,Gamma-secretase,7.24
same,Stabilty,[2],39%
same,Stabilty,[3],13%
same,solubility kinetic,[4],7.4 µM
COc1nc(-c2csc(Nc3c4c(nn3CCCO)CCCC4)n2)ccc1-n1cnc(C)c1,Stabilty,[1],52%
same,pIC50,Cytochrome P450 2C9,< 4.00
same,pIC50,Cytochrome P450 2D6,< 4.00
same,pIC50,Gamma-secretase,7.30
same,pIC50,Cytochrome P450 2C19,4.51
same,pIC50,Cytochrome P450 3A4,5.66
same,pIC50,Cytochrome P450 1A2,< 4.00
same,Stabilty,[2],32%
same,Stabilty,[3],17%
same,solubility kinetic,[4],23 µM
CCn1nc2c(c1Nc1nc(-c3ccc(-n4cnc(C)c4)c(OC)n3)cs1)C(C)CC2(C)C (racemic),Stabilty,[1],38%
same,pIC50,Cytochrome P450 2C9,4.46
same,pIC50,Cytochrome P450 2D6,< 4.00
same,pIC50,Gamma-secretase,7.14
same,pIC50,Cytochrome P450 2C19,4.48
same,pIC50,Cytochrome P450 3A4,5.82
same,pIC50,Cytochrome P450 1A2,< 4.00
same,Stabilty,[2],21%
same,Stabilty,[3],12%
same,solubility kinetic,[4],9.2 µM
Cc1cn(-c2ccc(-c3csc(Nc4cc(C(C)(C)C)nn4C)n3)cc2)cn1,pIC50,Gamma-secretase,6.56
COc1nc(-c2csc(Nc3cc(C(C)(C)C)nn3C)n2)ccc1-n1cnc(C)c1,pIC50,Gamma-secretase,6.87
CCn1nc2c(c1N(C)c1nc(-c3ccc(-n4cnc(C)c4)c(OC)n3)cs1)CCCC2,pIC50,Gamma-secretase,6.20
same,solubility kinetic,[4],3.4 µM
COc1nc(-c2csc(Nc3c4c(nn3CCN3CCOCC3)CCCC4)n2)ccc1-n1cnc(C)c1,Stabilty,[1],22%
same,pIC50,Gamma-secretase,6.75
same,Stabilty,[2],11%
same,Stabilty,[3],0%
same,solubility kinetic,[4],70 µM
CCn1nc(C(C)C)cc1Nc1nc(-c2ccc(-n3cnc(C)c3)c(OC)n2)cs1,pIC50,Gamma-secretase,6.74
COc1nc(-c2csc(Nc3c4c(nn3C3CCCC3)CCCC4)n2)ccc1-n1cnc(C)c1,pIC50,Gamma-secretase,7.08
same,solubility kinetic,[4],1.8 µM
CCn1nc(C(C)(C)C)cc1Nc1nc(-c2ccc(-n3cnc(C)c3)c(OC)c2)cs1,pIC50,Gamma-secretase,7.02
CCn1nccc1Nc1nc(-c2ccc(-n3cnc(C)c3)c(OC)n2)cs1,pIC50,Gamma-secretase,< 6.00
CCn1nc2c(c1Nc1nc(-c3ccc(-n4cnc(C)c4)c(OC)c3)cs1)CCCC2,pIC50,Gamma-secretase,6.77
same,solubility kinetic,[4],4.6 µM
CCCn1nc2c(c1Nc1nc(-c3ccc(-n4cnc(C)c4)c(OC)n3)cs1)CCCC2,pIC50,Gamma-secretase,7.32
same,solubility kinetic,[4],< 1.6 µM
CCn1nc2c(c1Nc1nc(-c3cnc(-n4cnc(C)c4)c(OC)n3)cs1)CCCC2,pIC50,Gamma-secretase,7.05
same,solubility kinetic,[4],< 1.6 µM
COc1nc(-c2csc(Nc3c4c(nn3C3CCOC3)CCCC4)n2)ccc1-n1cnc(C)c1 (racemic),Stabilty,[1],42%
same,pIC50,Gamma-secretase,6.99
same,Stabilty,[2],70%
same,Stabilty,[3],2.1%
same,solubility kinetic,[4],19 µM
CCCn1nc(C(C)(C)C)cc1Nc1nc(-c2ccc(-n3cnc(C)c3)c(OC)n2)cs1,pIC50,Gamma-secretase,7.00
same,solubility kinetic,[4],2.1 µM
CCn1nc(C(C)(C)C)cc1Nc1nc(-c2ccc(-n3cnc(C)c3)c(OC)n2)cs1,Stabilty,[1],89%
same,pIC50,Gamma-secretase,6.94
same,Stabilty,[2],67%
same,Stabilty,[3],38%
same,solubility kinetic,[4],15 µM
COc1nc(-c2csc(Nc3c4c(nn3C3CCCCC3)CCCC4)n2)ccc1-n1cnc(C)c1,pIC50,Gamma-secretase,7.20
same,solubility kinetic,[4],< 1.6 µM
Cc1cn(-c2ccc(-c3csc(Nc4c5c(nn4C)CCCC5)n3)cn2)cn1,pIC50,Gamma-secretase,< 6.00
COc1nc(-c2csc(Nc3c4c(nn3CCN3CCCCC3)CCCC4)n2)ccc1-n1cnc(C)c1,pIC50,Gamma-secretase,6.68
same,solubility kinetic,[4],46 µM
COc1nc(-c2csc(Nc3c4c(nn3C3CCN(C)CC3)CCCC4)n2)ccc1-n1cnc(C)c1,pIC50,Gamma-secretase,< 6.00
same,solubility kinetic,[4],92 µM
COc1cc(-c2csc(Nc3cc(C(C)(C)C)nn3C)n2)ccc1-n1cnc(C)c1,Stabilty,[1],76%
same,pIC50,Gamma-secretase,6.60
same,Stabilty,[2],92%
same,Stabilty,[3],60%
COc1nc(-c2csc(Nc3c4c(nn3CCCN3CCOCC3)CCCC4)n2)ccc1-n1cnc(C)c1,Stabilty,[1],6.4%
same,pIC50,Gamma-secretase,6.90
same,Stabilty,[2],0.7%
same,Stabilty,[3],1.9%
same,solubility kinetic,[4],39 µM
COc1nc(-c2csc(Nc3c4c(nn3C(C)C)CCCC4)n2)ccc1-n1cnc(C)c1,Stabilty,[1],64%
same,pIC50,Gamma-secretase,7.34
same,Stabilty,[2],45%
same,Stabilty,[3],10%
same,solubility kinetic,[4],3.3 µM
Cc1cn(-c2ccc(-c3csc(Nc4cc(C(C)(C)C)nn4C)n3)cn2)cn1,pIC50,Gamma-secretase,6.23
CCn1nc2c(c1Nc1nc(-c3ccc(-n4cnc(C)c4)cc3)cs1)CCCC2,pIC50,Gamma-secretase,6.18
